In ChEMBL document CHEMBL2311434, “Search for new tools to combat Gram-negative resistant bacteria among amine derivatives of 5-arylidenehydantoin” (2013):
≈ marks a conversion by molar mass, not a printed value. Calls of active or inactive are those of the source. No cut-off for these calls is given here. Peptide text beside a SMILES is read from it. * marks the point of attachment. βNA = c1ccc2cc(N*)ccc2c1

What was measured:
[1] = test system: Klebsiella aerogenes; assay: Antibacterial activity against wild type Enterobacter aerogenes ATCC 13048 assessed as growth inhibition after 18 hrs by CLSI broth dilution method; format: functional; details: ATCC 13048, 18 h
In short: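 Broth dilution per CLSI in Mueller-Hinton broth, about 10^6 cells per 1 mL, read after 18 h at 37 °C. The compound alone, with no antibiotic, against reference strain ATCC 13048. MIC is the mean of three independent determinations.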

[2] = test system: Klebsiella aerogenes; assay: Antibacterial activity against Enterobacter aerogenes CM-64 overexpressing AcrAB-TolC assessed as growth inhibition after 18 hrs by CLSI broth dilution method; format: functional; details: CM-64, 18 h
In short: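 Intrinsic MIC of each compound with no antibiotic added. About 10^6 cells were inoculated into 1 mL Mueller-Hinton broth with twofold serial dilutions, following CLSI guidelines. Plates were read after 18 h at 37 °C, in triplicate. MIC is the mean of three independent determinations.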

[3] = test system: Klebsiella aerogenes; assay: Chemosensitization of Enterobacter aerogenes CM-64 overexpressing AcrAB-TolC assessed as decrease in chloramphenicol MIC at 63 uM relative to control; format: functional
In short: (§1)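 About 10^6 cells were put into 1 mL Mueller-Hinton broth with twofold serial dilutions of the antibiotic (CLSI). A fixed sub-inhibitory compound concentration was added, set without antibiotic, usually ≤1/4 MIC. Controls ran without inhibitor. Plates were read after 18 h at 37 °C. MICs are the means of three independent determinations. Activity gain = MIC without compound / MIC with compound.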

[4] = test system: Klebsiella aerogenes; assay: Chemosensitization of Enterobacter aerogenes CM-64 overexpressing AcrAB-TolC assessed as decrease in nalidixic acid MIC at 63 uM relative to control; format: functional; in short: as §1
[5] = test system: Klebsiella aerogenes; assay: Chemosensitization of Enterobacter aerogenes CM-64 overexpressing AcrAB-TolC assessed as decrease in sparfloxacin MIC at 63 uM relative to control; format: functional; in short: as §1
[6] = test system: Klebsiella aerogenes; assay: Chemosensitization of wild type Enterobacter aerogenes ATCC 13048 assessed as decrease in sparfloxacin MIC at 63 uM relative to control; format: functional, organism-based; in short: as §1
[7] = test system: Klebsiella aerogenes; assay: Chemosensitization of wild type Enterobacter aerogenes ATCC 13048 assessed as decrease in […] at 50 uM relative to control; format: functional, organism-based
[8] = test system: Klebsiella aerogenes; assay: Chemosensitization of wild type Enterobacter aerogenes ATCC 13048 assessed as decrease in nalidixic acid MIC at 200 uM relative to control; format: functional; in short: as §1
[9] = test system: Klebsiella aerogenes; assay: Chemosensitization of Enterobacter aerogenes CM-64 overexpressing AcrAB-TolC assessed as decrease in sparfloxacin MIC at 200 uM relative to control; format: functional; in short: as §1
[10] = test system: Klebsiella aerogenes; assay: Chemosensitization of Enterobacter aerogenes CM-64 overexpressing AcrAB-TolC assessed as decrease in nalidixic acid MIC at 100 uM relative to control
[11] = test system: Klebsiella aerogenes; assay: Chemosensitization of wild type Enterobacter aerogenes ATCC 13048 assessed as decrease in nalidixic acid MIC at 63 uM relative to control; format: functional
In short: (§2)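 Antibiotic MIC by CLSI broth dilution: about 10^6 cells in 1 mL Mueller-Hinton broth with twofold antibiotic dilutions, 18 h at 37 °C, in triplicate. Compound held at a fixed sub-inhibitory level (≤MIC/4) set without antibiotic. Controls ran without inhibitor and without antibiotic. PAβN 50 µM served as reference. Activity gain = MIC without compound / MIC with compound. MICs are the mean of three determinations.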

[12] = test system: Klebsiella aerogenes; assay: Chemosensitization of wild type Enterobacter aerogenes ATCC 13048 assessed as decrease in nalidixic acid MIC at 100 uM relative to control; format: functional; in short: as §1
[13] = test system: Klebsiella aerogenes; assay: Chemosensitization of Enterobacter aerogenes CM-64 overexpressing AcrAB-TolC assessed as decrease in sparfloxacin MIC at 100 uM relative to control; format: functional, organism-based; in short: as §1
[14] = test system: Klebsiella aerogenes; assay: Chemosensitization of Enterobacter aerogenes CM-64 overexpressing AcrAB-TolC assessed as decrease in nalidixic acid MIC at 100 uM relative to control; format: functional, organism-based; in short: as §1
[15] = test system: Klebsiella aerogenes; assay: Chemosensitization of wild type Enterobacter aerogenes ATCC 13048 assessed as decrease in chloramphenicol MIC at 200 uM relative to control; format: functional, organism-based; in short: as §2
[16] = test system: Klebsiella aerogenes; assay: Chemosensitization of Enterobacter aerogenes CM-64 overexpressing AcrAB-TolC assessed as decrease in nalidixic acid MIC at 200 uM relative to control; format: functional; in short: as §1
[17] = test system: Klebsiella aerogenes; assay: Chemosensitization of wild type Enterobacter aerogenes ATCC 13048 assessed as decrease in chloramphenicol MIC at 63 uM relative to control; format: functional, organism-based; in short: as §2
[18] = test system: Klebsiella aerogenes; assay: Chemosensitization of Enterobacter aerogenes CM-64 overexpressing AcrAB-TolC assessed as decrease in chloramphenicol MIC at 200 uM relative to control; format: functional; in short: as §1

O=C(N[C@H](CO)[C@H](O)c1ccc([N+](=O)[O-])cc1)C(Cl)Cl [CHLORAMPHENICOL]
MIC [1]: 4 µM (≈ 1.29 µg/mL) | MIC [2]: 256 µM (≈ 82.7 µg/mL)

COc1ccc(/C=C2\NC(=O)N(CC(O)CN3CCN(CCO)CC3)C2=O)c(OC)c1 (centres undefined)
fold change (FC) [3]: 4 | MIC [1]: 125 µM (≈ 54.3 µg/mL) | MIC [2]: 250 µM (≈ 109 µg/mL) | fold change (FC) [4]: 4 | fold change (FC) [5]: 2

COc1ccc(/C=C2\NC(=O)N(CC(O)CN3CCOCC3)C2=O)cc1 (centres undefined)
MIC [1]: > 2000 µM | MIC [2]: > 2000 µM | Activity [5]: inactive

CC(C)NCC(O)CN1C(=O)N/C(=C\c2ccc(Cl)cc2)C1=O (centres undefined)
fold change (FC) [3]: 4 | Activity [6]: Active | MIC [1]: 250 µM (≈ 84.5 µg/mL) | MIC [2]: 250 µM (≈ 84.5 µg/mL) | Activity [4]: Active | fold change (FC) [5]: 4

CC(C)NCC(O)CN1C(=O)N/C(=C\c2ccc(Br)cc2)C1=O (centres undefined)
MIC [1]: > 1250 µM | MIC [2]: > 1250 µM

N=C(N)NCCC[C@H](NC(=O)[C@@H](N)Cc1ccccc1)C(=O)Nc1ccc2ccccc2c1 [PABETAN] (H-Phe-Arg-βNA)
Activity [7]: Active | MIC [1]: 5000 µM (≈ 2230 µg/mL) | MIC [2]: 5000 µM (≈ 2230 µg/mL)

COc1ccc(/C=C2\NC(=O)N(CC(O)CN3CCCCC3)C2=O)cc1 (centres undefined)
MIC [1]: > 2000 µM | MIC [2]: > 2000 µM

COc1ccccc1N1CCN(CC(O)CN2C(=O)N/C(=C\c3ccc(Cl)cc3)C2=O)CC1 (centres undefined)
MIC [1]: 500 µM (≈ 235 µg/mL) | fold change (FC) [8]: 2 | Activity [9]: inactive | fold change (FC) [10]: 4 | MIC [2]: 1000 µM (≈ 471 µg/mL)

O=C(CN1C(=O)N/C(=C\c2ccc(Br)cc2)C1=O)N1CCN(CCO)CC1
MIC [1]: > 1250 µM | MIC [2]: > 1250 µM | fold change (FC) [4]: 4

C[C@@H]1CN(c2c(F)c(N)c3c(=O)c(C(=O)O)cn(C4CC4)c3c2F)C[C@H](C)N1 [SPARFLOXACIN]
MIC [1]: 0.06 µM (≈ 0.0235 µg/mL) | MIC [2]: 1 µM (≈ 0.392 µg/mL)

COc1ccc(/C=C2\NC(=O)N(CC(O)CNC(C)C)C2=O)c(OC)c1 (centres undefined)
fold change (FC) [3]: 4 | Activity [6]: Active | fold change (FC) [11]: 2 | MIC [1]: 250 µM (≈ 90.9 µg/mL) | MIC [2]: 250 µM (≈ 90.9 µg/mL) | fold change (FC) [4]: 4 | fold change (FC) [5]: 4

COc1ccc(/C=C2\NC(=O)N(CC(O)CN3CCN(C)CC3)C2=O)cc1.Cl (centres undefined)
MIC [1]: > 2000 µM | MIC [2]: > 2000 µM | fold change (FC) [5]: 2

CCN(CC)c1ccc(/C=C2\NC(=O)N(CC(O)CN3CCN(CCO)CC3)C2=O)cc1 (centres undefined)
fold change (FC) [3]: 4 | fold change (FC) [11]: 2 | MIC [1]: 125 µM (≈ 55.7 µg/mL) | MIC [2]: 250 µM (≈ 111 µg/mL) | fold change (FC) [4]: 4 | fold change (FC) [5]: 4

CCn1cc(C(=O)O)c(=O)c2ccc(C)nc21 [NALIDIXIC ACID]
MIC [1]: 8 µM (≈ 1.86 µg/mL) | MIC [2]: 128 µM (≈ 29.7 µg/mL)

COc1ccc(/C=C2\NC(=O)N(CC(O)CN3CCN(c4ccccc4)CC3)C2=O)cc1OC (centres undefined)
fold change (FC) [12]: 2 | Activity [13]: inactive | Activity [14]: Active | MIC [1]: 500 µM (≈ 233 µg/mL) | MIC [2]: 500 µM (≈ 233 µg/mL)

CCOc1ccccc1N1CCN(CC(O)CN2C(=O)N/C(=C\c3ccc(Cl)cc3)C2=O)CC1 (centres undefined)
MIC [1]: 500 µM (≈ 242 µg/mL) | fold change (FC) [9]: 2 | Activity [15]: Active | fold change (FC) [10]: 4 | MIC [2]: 1000 µM (≈ 485 µg/mL)

COc1ccccc1N1CCN(CC(O)CN2C(=O)N/C(=C\c3ccccc3)C2=O)CC1 (centres undefined)
MIC [1]: 500 µM (≈ 218 µg/mL) | fold change (FC) [8]: 2 | Activity [9]: inactive | MIC [2]: 1000 µM (≈ 437 µg/mL) | Activity [16]: Active

COc1ccc(/C=C2\NC(=O)N(CC(O)CNCCCN3CCN(C)CC3)C2=O)cc1.Cl (centres undefined)
Activity [17]: Active | Activity [6]: Active | fold change (FC) [11]: 2 | MIC [1]: > 2000 µM | MIC [2]: > 2000 µM | Activity [5]: inactive

COc1ccc(/C=C2\NC(=O)N(CC(O)CN3CCN(c4ccccc4OC)CC3)C2=O)cc1OC (centres undefined)
fold change (FC) [18]: 2 | MIC [1]: 1000 µM (≈ 497 µg/mL) | Activity [9]: inactive | MIC [2]: 1000 µM (≈ 497 µg/mL) | Activity [16]: Active

COc1ccc(/C=C2\NC(=O)N(CC(O)CN3CCN(C(C)=O)CC3)C2=O)cc1 (centres undefined)
MIC [1]: > 2000 µM | MIC [2]: > 2000 µM | Activity [4]: Active | Activity [5]: inactive

O=C(CN1C(=O)N/C(=C\c2ccccc2)C1=O)N1CCN(CCO)CC1
fold change (FC) [3]: 2 | MIC [1]: 125 µM (≈ 44.8 µg/mL) | MIC [2]: 250 µM (≈ 89.6 µg/mL) | fold change (FC) [4]: 4 | fold change (FC) [5]: 2

O=C1N/C(=C\c2ccc(Cl)cc2)C(=O)N1CC(O)CN1CCN(CCO)CC1 (centres undefined)
Activity [6]: Active | MIC [1]: 250 µM (≈ 102 µg/mL) | MIC [2]: 250 µM (≈ 102 µg/mL) | fold change (FC) [4]: 4 | Activity [5]: inactive

COc1ccc(/C=C2\NC(=O)N(CC(O)CN3CCNCC3)C2=O)cc1.Cl.Cl (centres undefined)
MIC [1]: > 2000 µM | MIC [2]: > 2000 µM | fold change (FC) [5]: 2
